This is a sample that favours compounds with a hit; in the whole collection about 4.1% have one here.
Cl transport mod = modulates chloride dependent transport by human KCC2 | Q9H2X9 | KCC2 cells, thallium flux FluoZin-2 fluorescence | B-score of Tl+ flux slope (higher = more flux/activation; lower = inhibition) at 10 µM | 190,000 tested, 2.2% active | AID 1456;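 active = thallium flux slope and its plate-corrected score both differing from the plate sample mean at a set confidence after two filtering rounds, in either direction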;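 also: slope of fluorescence scaled to starting intensity during 10 to 20 s after thallium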
Target sequence (Q9H2X9 whole entry, looked up): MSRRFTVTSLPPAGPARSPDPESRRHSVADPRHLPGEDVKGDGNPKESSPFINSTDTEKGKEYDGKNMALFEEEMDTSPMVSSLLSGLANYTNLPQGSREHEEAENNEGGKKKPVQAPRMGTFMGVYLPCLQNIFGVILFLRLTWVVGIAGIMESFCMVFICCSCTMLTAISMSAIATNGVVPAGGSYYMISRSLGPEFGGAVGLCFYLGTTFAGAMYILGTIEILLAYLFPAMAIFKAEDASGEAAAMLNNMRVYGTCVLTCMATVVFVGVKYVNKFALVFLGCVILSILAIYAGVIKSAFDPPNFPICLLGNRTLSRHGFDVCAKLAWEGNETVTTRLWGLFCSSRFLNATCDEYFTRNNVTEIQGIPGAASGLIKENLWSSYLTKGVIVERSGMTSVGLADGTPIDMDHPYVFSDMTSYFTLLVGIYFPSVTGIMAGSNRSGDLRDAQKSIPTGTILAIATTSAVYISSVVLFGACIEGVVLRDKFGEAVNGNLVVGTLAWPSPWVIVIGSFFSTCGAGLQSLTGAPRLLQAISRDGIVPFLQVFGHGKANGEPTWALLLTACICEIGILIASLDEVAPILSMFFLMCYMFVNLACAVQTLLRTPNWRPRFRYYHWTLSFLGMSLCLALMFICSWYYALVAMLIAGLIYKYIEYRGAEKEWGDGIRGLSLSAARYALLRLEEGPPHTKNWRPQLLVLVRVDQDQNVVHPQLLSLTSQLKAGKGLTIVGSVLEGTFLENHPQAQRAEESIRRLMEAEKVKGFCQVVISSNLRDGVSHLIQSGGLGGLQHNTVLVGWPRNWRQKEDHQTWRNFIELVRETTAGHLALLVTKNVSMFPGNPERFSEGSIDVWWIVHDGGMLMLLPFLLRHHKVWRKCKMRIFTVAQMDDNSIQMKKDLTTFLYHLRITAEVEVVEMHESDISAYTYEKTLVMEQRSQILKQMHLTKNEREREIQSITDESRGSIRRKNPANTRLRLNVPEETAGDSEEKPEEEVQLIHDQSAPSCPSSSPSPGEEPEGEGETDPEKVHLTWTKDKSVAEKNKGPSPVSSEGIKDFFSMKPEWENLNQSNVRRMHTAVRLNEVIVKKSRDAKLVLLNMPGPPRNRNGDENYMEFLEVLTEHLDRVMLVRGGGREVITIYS
hERG rescue = compounds protecting human hERG from proarrhythmic drug block. CHO-hERG, FluxOR thallium flux, dofetilide IC70 present. Q12809. activation (rescue from dofetilide block), less the hit threshold, % at 10 µM. 310,000 tested, 0.51% active. AID 1511;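 active = activation above the mean of controls blocked by dofetilide plus 5 SD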;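 also: thallium influx through hERG after potassium depolarization seen as dye fluorescence rise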
KCNQ1 block = human KCNQ1 channel inhibition; 310,000 tested, 1.3% active; B-score at 10 µM; CHO-K1 KCNQ1, FluxOR thallium flux fluorescence; stronger effect = higher value; P51787;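 active = compounds whose thallium flux B-score, printed positive for inhibition, exceeds three library SD while starting fluorescence stays within three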;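 also: channel opened by potassium depolarization with thallium stimulus after 20 min compound exposure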
KCNK9 block = human KCNK9 channel inhibition; B-score at 10 µM; HEK293 KCNK9, FluxOR thallium flux fluorescence; stronger effect = lower value; Q9NPC2; 310,000 tested, 1.2% active;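 active = ratio B-score over 3 SD below the library mean, with starting fluorescence within 5 SD of its mean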;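 also: negative B-score means less thallium flux so channel inhibition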
KCNK3 inh = human KCNK3 channel inhibition, primary screen; O14649; CHO-KCNK3 thallium flux, FluxOR fluorescence; stronger effect = lower value; B-score at 10 µM; 340,000 tested, 0.84% active;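 active = B-score under library mean minus 4 SD, starting fluorescence ratio at most library mean plus 5 SD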;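 also: more negative B-score means stronger inhibition of thallium flux through KCNK3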
KCNQ1 pot = potentiators or activators of human KCNQ1 potassium channel. P51787. CHO-K1 KCNQ1, thallium flux FluxOR fluorescence; stronger effect = higher value. B-score at 10 µM. 310,000 tested, 0.35% active;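 active = fluorescence ratio B-score, a plate-corrected score, at least three library SD, with initial intensity B-score within 5 SD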
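Assay system: CHO-K1 cells stably expressing KCNQ1. Medium: assay buffer for compound exposure, DMSO matched across wells. Timing: 37 °C overnight plating, 90-min dark dye load, 20-min compound pretreatment. Signal: kinetic FluxOR fluorescence, 10 s baseline plus 110 s post-stimulus.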
Starred values were filed as active, the others as inactive; i = inactive; · = not tested or not shown.

SMILES | Cl transport mod | hERG rescue | KCNQ1 block | KCNK9 block | KCNK3 inh | KCNQ1 pot
O=C(Nc1ccc(F)cc1F)C1CCN(C(=O)c2ccc(Br)cc2)CC1 | 0.4 | -7 | i | i | i | i
Cn1nnc(NC(=S)NC(=O)c2cccc3ccccc23)n1 | · | -6 | i | i | i | i
O=c1cc(-c2ccc(OCc3ccccc3)cc2)oc2cc(OCc3ccccc3)cc(OCc3ccccc3)c12 | · | · | · | · | i | ·
CSC(C(=O)c1cc2ccccc2o1)c1ccccc1 (stereo not given) | · | -6 | i | i | i | 15*
COC(=O)c1sccc1NC(=O)c1c(Cl)cccc1Cl | · | 4.7* | i | i | i | i
COc1ccc(Cl)cc1NC(=O)CN1C(=O)NC(Cc2c[nH]c3ccccc23)C1=O (stereo not given) | · | · | · | · | i | ·
Fc1ccc(N2CCN(c3nc(-c4ccco4)cc(C(F)(F)F)n3)CC2)cc1 | · | -6 | i | i | i | i
O=C(NCc1cccs1)c1cc(-c2ccccc2)nn1CC1CC(c2cccc([N+](=O)[O-])c2)=NO1 (stereo not given) | · | -4 | i | i | i | i
COc1cccc(CNS(=O)(=O)c2cc3c4c(c2)CCN4C(=O)CC3)c1 | · | -10 | i | i | i | i
CC(=O)Nc1ccc(/C=N/N2C(=O)NC(C)(c3ccc(OC(F)F)cc3)C2=O)cc1 (stereo not given) | 0.82 | -10 | i | i | i | 34*
Cc1cnnn1-c1ccc(C(=O)CCl)cc1 | 0.46 | -24 | 6* | i | i | i
CC(C)CCNC(=O)C1CCCCN1S(=O)(=O)c1ccc(F)cc1 (stereo not given) | · | 5.0* | i | i | i | i
COc1cccc(C(N)=O)c1 | · | -2 | i | i | i | i
Cc1ccc(N2CC(C(=O)Oc3cccc(N4C(=O)CCC4=O)c3)CC2=O)cc1 (stereo not given) | 7.1* | -12 | i | i | i | i
CCCCn1c(-c2ccccc2C)nc2cc3[nH]c(=O)c(C(C)C)nc3cc21 | · | -18 | i | -8.1* | i | i
O=C1c2oc3ccc(Cl)cc3c(=O)c2C(c2ccco2)N1CCN1CCOCC1 (stereo not given) | 5.6* | -12 | i | i | i | i
CCOC(=O)c1c(C)[nH]c(C(=O)COC(=O)C2CC2)c1C | · | · | · | · | i | ·
CCC1C(=O)CC(c2ccc([N+](=O)[O-])cc2)NC1c1ccc([N+](=O)[O-])cc1 (stereo not given) | 0.038 | -15 | 8* | i | i | i
CCOC(=O)c1c(NC(=O)c2nn(CC)cc2Br)c(C#N)cn1-c1ccccc1 | 0.28 | -5 | i | i | -11* | i
O=c1c2c(nc3c(-c4ccccc4)c[nH]n13)CCCC2 | 2.8* | -2 | i | i | i | i
CCOc1cc(/C=N/N=C(N)N)ccc1OCc1ccc(Cl)cc1 | 0.12 | -28 | 9* | i | i | i
COC(=O)c1ccc(C2N=C(c3cccs3)CC(c3ccccc3O)N2)cc1 (stereo not given) | 1.1 | -19 | 7* | i | i | i
COc1cc(C2Nc3ccccc3C(=O)N2c2ccccc2)ccc1O (stereo not given) | · | -3 | i | i | i | i
CCNc1nc(NC(C)C)nc(N(C#N)Cc2ccccc2)n1 | -2.3 | -2 | i | -7.3* | i | i
COc1cc(C(=O)Nc2cccc(S(=O)(=O)N3CCCC3)c2)cc(OC)c1C | 0.38 | -12 | i | -7.7* | i | i
SMILES | Cl transport mod | hERG rescue | KCNQ1 block | KCNK9 block | KCNK3 inh | KCNQ1 pot
COc1ccc(Cl)cc1N(C)C(=O)CCNC(=O)Cn1cnc2ccccc2c1=O | · | 5.0* | i | i | i | i
Cc1ccccc1OCC(=O)NC(=S)Nc1ccc(Br)c(C)n1 | · | -4 | i | i | i | i
CCn1c(CNC(=O)c2ccccc2F)nnc1SCc1nc2ccccc2c(=O)[nH]1 | 0.33 | -8 | i | i | · | i
O=C1NC(=S)SC1=Cc1cccs1 | · | · | · | · | i | ·
CC(C)[C@H]1COCCS(=O)(=O)N1Cc1ccccc1 | · | -4 | i | i | i | i
CSc1nc2c(c(=O)[nH]1)C(c1ccc(Br)cc1)CC(=O)N2 (stereo not given) | -2 | 11* | i | i | i | i
O=c1sc(Nc2ccccc2)nc2ccccc12 | · | -11 | i | i | i | i
Oc1ccc(Cl)cc1CNc1cccc2cccnc12 | · | -4 | i | -7.7* | i | i
COc1ccc(CNC(=S)Nc2cccc(OC)c2)cc1 | · | -7 | i | i | i | i
CC1(C)CC(=O)c2c(nn(-c3ccccc3)c2-c2ccncc2)C1 | 0.0099 | 7.1* | i | i | i | i
CCN1C(=O)c2cccc3c(S(=O)(=O)N4CCNCC4)ccc1c23 | · | · | · | · | i | ·
S=c1[nH]nc(-c2ccc(Br)o2)n1Cc1ccccc1 | 3.4* | -4 | i | i | i | i
CC(NC(=O)c1cccs1)C(S)c1ccccc1 (stereo not given) | · | -6 | i | -6.6* | i | i
COc1ccccc1C1=NOC(C)(c2nnc(-c3cccc(Cl)c3)o2)C1 (stereo not given) | · | -7 | i | i | i | i
Cc1nc(NC(=O)COC(=O)C2CC3CCCC(C2)C3=O)c(Cl)cc1Cl (stereo not given) | · | · | · | · | i | ·
CN1CC=C2C(C#N)=C(N)C(C#N)(C#N)C(c3cccc(Cl)c3Cl)C2C1 (stereo not given) | -1.4 | -19 | 6* | i | i | i
Cc1cc(NC(=O)CSc2nc3cc(Cl)ccc3c(=O)n2C(C)C)no1 | · | · | · | · | i | ·
CCOC(=O)CNC(=O)CSc1nc(Cc2cccs2)nc2ccccc12 | · | 5.2* | i | i | i | i
O=C(NCc1ccccc1)c1ccc2c(=O)[nH]c3c(C(=O)NCC4CCCO4)sc(=S)n3c2c1 (stereo not given) | -2.8 | -20 | 8* | i | i | i
COC(=O)c1ccc(N2CCCCC2)c(NS(=O)(=O)c2ccc(C)cc2)c1 | · | -6 | i | i | i | i
CC(C)N1CC=C2C(C#N)=C(N)C(C#N)(C#N)[C@H](c3ccoc3)[C@H]2C1 | i | -12 | 7* | i | · | i
